The text below walks through data of ChEMBL document CHEMBL1124149 (1988).

The assay relates to Vaccinia virus. Briefly: In vitro minimum inhibitory concentration to inhibit VV-induced cytopathogenicity in PRK cells by 50%. Format: functional. As to conditions: Orthopoxvirus vaccinia. Put shortly: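 Antiviral read-out was virus-induced cytopathogenicity in primary rabbit kidney (PRK) cell cultures. The value is the compound concentration needed to reduce cytopathogenicity by 50%.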

≈ marks a conversion by molar mass, not a printed value.

`Nc1nc2c(ncn2COCCO)c(=O)[nH]1` [ACYCLOVIR] came in with an MIC of 150 µg/mL (≈ 666 µM).
For the compound `Cc1cn2c([O-])c3c(nc2n1)[n+](COCCO)cn3C`, the MIC was > 400 µg/mL.
The same measure for `Cc1cn2c(O)c3ncn(COCCO)c3nc2n1`: > 400 µg/mL; for `Cn1c(N)nc2c(ncn2COCCO)c1=O`: > 400 µg/mL.
In the case of `Cn1c[n+](COCCO)c2nc(N)nc([O-])c21.O=S(=O)(O)O`, the MIC is > 400 µg/mL.
`Cc1cn2c(=O)c3ncn(COCCO)c3nc2n1C`: the MIC is > 400 µg/mL.
Consider `CNc1nc(O)c2ncn(COCCO)c2n1`, for which the MIC was > 400 µg/mL.
